ChEMBL document CHEMBL1157794, “Discovery of N-[(4R)-6-(4-chlorophenyl)-7-(2,4-dichlorophenyl)-2,2-dimethyl-3,4-dihydro-2H-pyrano[2,3-b]pyridin-4-yl]-5-methyl-1H-pyrazole-3-carboxamide (MK-5596) as a novel cannabinoid-1 receptor (CB1R) inverse agonist for the treatment of obesity” (J Med Chem, 2010)
Blank lines part the entries; values can stand above or below the molecule they belong to.

Columns and labels:
[1] = Half life in Sprague-Dawley rat at 1 mg/kg, iv and 2 mg/kg, po; type: ADME, organism-based; conditions: in vivo
Outline: (§1)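 Male Sprague-Dawley rats dosed 1 mg/kg iv and 2 mg/kg po; male beagle dogs and rhesus monkeys 0.2 mg/kg iv and 0.4 mg/kg po. Iv vehicle EtOH/PEG400/water 20:50:30 (rat) or 20:40:40 v/v/v (dog, monkey); oral vehicle Imwitor 742/Tween-80 1:1 w/w. Clearance, Vdss, t1/2, Cmax, F and dose-normalized oral AUC derived.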

[2] = Bioavailability in Sprague-Dawley rat at 1 mg/kg, iv and 2 mg/kg, po; type: ADME, organism-based; conditions: in vivo; outline: as §1
[3] = Cmax in Sprague-Dawley rat at 1 mg/kg, iv and 2 mg/kg, po; type: ADME, organism-based; conditions: in vivo; outline: as §1
[4] = Bioavailability in Beagle dog at 0.2 mg/kg, iv; type: ADME, organism-based, Canis lupus familiaris; conditions: in vivo; outline: as §1
[5] = Drug level in diet-induced obese rat plasma at 0.3 mg/kg, po measured after 24 hrs of last dose on day 13; type: ADME, organism-based; design: dose 0.3 mg/kg, route oral; conditions: read-out: Drug uptake
Outline: (§2)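 Separate parallel 13-day pharmacokinetic study in DIO rats at 0.3 mg/kg; plasma and brain levels determined 24 h after last dose.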

[6] = Ratio of drug level in brain to plasma in diet-induced obese rat at 0.3 mg/kg, po measured after 18 hrs of last dose on day 13; type: ADME, organism-based; design: dose 0.3 mg/kg, route oral; conditions: brain and plasma, read-out: BPR
Outline: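 DIO rats dosed daily for 13 days at 0.3 mg/kg in the chronic efficacy study. Plasma and brain levels determined 18 h after the last dose. Brain/plasma exposure ratio calculated.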

[7] = test system: Rattus norvegicus; assay: Dose normalized AUC in Sprague-Dawley rat assessed as per mg of plasma protein at 2 mg/kg, po; type: ADME, organism-based; design: dose 2 mg/kg, route oral; conditions: in vivo
[8] = Half life in rhesus monkey at 0.4 mg/kg, po; type: ADME, organism-based, Macaca mulatta; design: dose 0.4 mg/kg, route oral; conditions: in vivo; outline: as §1
[9] = Drug level in P-gp deficient CF1 mouse brain at 1 mg/kg, iv measured after 4 hrs; type: ADME, organism-based; design: dose 1 mg/kg, route intravenous; conditions: read-out: Drug uptake
Outline: (§3)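 Single iv 1 mg/kg to wild-type and P-gp deficient CF-1 mice; parent levels in plasma and brain measured 4 h postdose; brain/plasma ratio calculated.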

[10] = Cmax in rhesus monkey at 0.4 mg/kg, po; type: ADME, organism-based, Macaca mulatta; design: dose 0.4 mg/kg, route oral; conditions: in vivo; outline: as §1
[11] = Ratio of drug level in brain to plasma in P-gp deficient CF1 mouse at 1 mg/kg, iv measured after 4 hrs; type: ADME, organism-based; design: dose 1 mg/kg, route intravenous; conditions: brain and plasma, read-out: BPR
Outline: (§4)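 Single iv dose of 1 mg/kg given to wild-type and P-gp deficient CF-1 mice. Parent levels in plasma and brain determined 4 h postdose. Brain-to-plasma ratio calculated from these levels.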

[12] = test system: Rhesus monkey; assay: Dose normalized AUC in rhesus monkey at 0.4 mg/kg, po; type: ADME, organism-based, Macaca mulatta; design: dose 0.4 mg/kg, route oral; conditions: in vivo; outline: as §1
[13] = Cmax in Beagle dog at 0.4 mg/kg, po; conditions: in vivo
[14] = Oral bioavailability in rhesus monkey at 0.4 mg/kg; type: ADME, organism-based, Macaca mulatta; conditions: in vivo
Outline: (§5)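 Male Sprague-Dawley rats received 1 mg/kg iv and 2 mg/kg po. Male beagle dogs and rhesus monkeys received 0.2 mg/kg iv and 0.4 mg/kg po. The iv solution was EtOH/PEG400/water, 20:50:30 v/v/v for rats and 20:40:40 v/v/v for dogs and monkeys. The oral solution was Imwitor742/Tween-80 (1:1 w/w) for all species.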

[15] = Plasma clearance in Beagle dog at 0.2 mg/kg, iv; type: ADME, organism-based, Canis lupus familiaris; design: dose 0.2 mg/kg, route intravenous; outline: as §5
[16] = Drug level in wild type MDR1a-expressing mouse brain at 1 mg/kg, iv measured after 4 hrs; type: ADME, organism-based; design: dose 1 mg/kg, route intravenous; conditions: read-out: Drug uptake; outline: as §3
[17] = Drug level in diet-induced obese rat plasma at 0.3 mg/kg, po measured after 18 hrs of last dose on day 13; type: ADME, organism-based; design: dose 0.3 mg/kg, route oral; conditions: read-out: Drug uptake
Outline: (§6)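 At end of 13-day chronic efficacy study in DIO rats dosed orally at 0.3 mg/kg, plasma and brain drug levels measured 18 h after last dose.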

[18] = Plasma clearance in Sprague-Dawley rat at 1 mg/kg, iv and 2 mg/kg, po; type: ADME, organism-based; outline: as §5
[19] = Plasma concentration in dog at 10 mg/kg, iv administered for 30 mins; type: ADME, organism-based, Canis lupus familiaris; design: dose 10 mg/kg, route intravenous
Outline: (§7)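 Anesthetized dogs given iv infusions, each spread evenly over 30 min, at rising cumulative doses of 1, 3 and 10 mg/kg. Peak plasma levels were measured during each dose. Arterial pressure, heart rate and ECG intervals (PR, QRS, QTc) were monitored against vehicle-treated dogs.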

[20] = Drug level in P-gp deficient CF1 mouse plasma at 1 mg/kg, iv measured after 4 hrs; type: ADME, organism-based; design: dose 1 mg/kg, route intravenous; conditions: read-out: Drug uptake; outline: as §3
[21] = Metabolic stability in bile-duct cannulated rat bile assessed as compound remaining at 2 mg/kg, po up to 72 hrs; type: ADME, organism-based; design: dose 2 mg/kg, route oral; conditions: read-out: Stability
Outline: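 [3H]-labelled compound formulated in Imwitor 742/Tween-80 (1:1), given orally at 2 mg/kg to bile duct-cannulated rats; bile, feces and urine collected over 72 h; radioactivity recovery and radioprofiles of parent and metabolites determined.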

[22] = Ratio of drug level in brain to plasma in diet-induced obese rat at 0.3 mg/kg, po measured after 24 hrs of last dose on day 13; type: ADME, organism-based; design: dose 0.3 mg/kg, route oral; conditions: brain and plasma, read-out: BPR
Outline: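 Separate 13-day parallel pharmacokinetic study in DIO rats at 0.3 mg/kg. Plasma and brain exposures determined 24 h after the last dose. Brain/plasma ratio calculated.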

[23] = test system: Canis familiaris; assay: Dose normalized AUC in Beagle dog at 0.4 mg/kg, po; conditions: in vivo
[24] = Volume of distribution at steady state in Sprague-Dawley rat at 1 mg/kg, iv and 2 mg/kg, po; type: ADME, organism-based; conditions: in vivo, read-out: Vdss; outline: as §5
[25] = test system: Rhesus monkey; assay: Volume of distribution at steady state in rhesus monkey at 0.4 mg/kg, po; type: ADME, organism-based, Macaca mulatta; design: dose 0.4 mg/kg, route oral; conditions: in vivo; outline: as §5
[26] = Plasma concentration in dog at 1 mg/kg, iv administered for 30 mins; type: ADME, organism-based, Canis lupus familiaris; design: dose 1 mg/kg, route intravenous; outline: as §7
[27] = Ratio of drug level in brain to plasma in wild type MDR1a-expressing mouse at 1 mg/kg, iv measured after 4 hrs; type: ADME, organism-based; design: dose 1 mg/kg, route intravenous; conditions: brain and plasma, read-out: BPR; outline: as §4
[28] = Drug level in diet-induced obese rat brain at 0.3 mg/kg, po measured after 24 hrs of last dose on day 13; type: ADME, organism-based; design: dose 0.3 mg/kg, route oral; conditions: read-out: Drug uptake; outline: as §2
[29] = Plasma concentration in dog at 3 mg/kg, iv administered for 30 mins; type: ADME, organism-based, Canis lupus familiaris; design: dose 3 mg/kg, route intravenous; outline: as §7
[30] = Volume of distribution at steady state in Beagle dog at 0.2 mg/kg, iv; type: ADME, organism-based, Canis lupus familiaris; design: dose 0.2 mg/kg, route intravenous; conditions: in vivo, read-out: Vdss; outline: as §5
[31] = Half life in Beagle dog at 0.2 mg/kg, iv; type: ADME, organism-based, Canis lupus familiaris; design: dose 0.2 mg/kg, route intravenous; conditions: in vivo; outline: as §1
[32] = Drug level in diet-induced obese rat brain at 0.3 mg/kg, po measured after 18 hrs of last dose on day 13; type: ADME, organism-based; design: dose 0.3 mg/kg, route oral; conditions: read-out: Drug uptake; outline: as §6
[33] = Plasma clearance in rhesus monkey at 0.4 mg/kg, po; type: ADME, organism-based, Macaca mulatta; design: dose 0.4 mg/kg, route oral; outline: as §5
[34] = Drug level in wild type MDR1a-expressing mouse plasma at 1 mg/kg, iv measured after 4 hrs; type: ADME, organism-based; design: dose 1 mg/kg, route intravenous; conditions: read-out: Drug uptake; outline: as §3

- half-life [1]: 1.9 h
- bioavailability [2]: 1%
SMILES: CC1(C)C[C@@H](NC(=O)c2ccccc2O)c2cc(-c3ccc(Cl)cc3)c(-c3ccc(Cl)cc3Cl)nc2O1

- half-life [1]: 7.4 h
- bioavailability [2]: 5%
SMILES: CC1(C)C[C@@H](NC(=O)c2ccccc2N)c2cc(-c3ccc(Cl)cc3)c(-c3ccc(Cl)cc3Cl)nc2O1

- Cmax [3]: 1030 nM
- bioavailability [4]: 65%
- concentration at 24 h [5]: 135 nM
- Kp at 18 h [6]: 0.63
- AUC [7]: 11 µM·kg·h/mg
- half-life [8]: 15 h
- concentration at 4 h [9]: 1400 nM
- Cmax [10]: 90 nM
- Kp at 4 h [11]: 4.66
- AUC [12]: 6.1 µM·kg·h/mg
- Cmax [13]: 150 nM
- bioavailability [14]: 46%
- clearance [15]: 1.1 mL/min/kg
- concentration at 4 h [16]: 270 nM
- concentration at 18 h [17]: 180 nM
- clearance [18]: 4.5 mL/min/kg
- concentration at 0.5 h [19]: 6960 nM
- concentration at 4 h [20]: 300 nM
- remaining at 72 h [21]: 30%
- Kp at 24 h [22]: 0.55
- AUC [23]: 18 µM·kg·h/mg
- Vd [24]: 3 L/kg
- Vdss [25]: 2.4 L/kg
- concentration at 0.5 h [26]: 1630 nM
- Kp at 4 h [27]: 0.66
- half-life [1]: 8.5 h
- bioavailability [2]: 91%
- concentration at 24 h [28]: 74 nM
- concentration at 0.5 h [29]: 3260 nM
- Vd [30]: 5.7 L/kg
- half-life [31]: 60 h
- concentration at 18 h [32]: 110 nM
- CL/F [33]: 2.3 mL/min/kg
- concentration at 4 h [34]: 410 nM
SMILES: Cc1cc(C(=O)N[C@@H]2CC(C)(C)Oc3nc(-c4ccc(Cl)cc4Cl)c(-c4ccc(Cl)cc4)cc32)n[nH]1

SMILES: CC1(C)CC(NC(=O)CC(O)C(F)(F)F)c2cc(-c3ccc(Cl)cc3)c(-c3ccc(Cl)cc3Cl)nc2O1 (racemic) [N-[6-(4-CHLOROPHENYL)-7-(2,4-DICHLOROPHENYL)-2,2-DIMETHYL-3,4-DIHYDRO-2H-PYRANO[2,3-B]PYRIDINE-4-YL]-4,4,4-TRIFLUORO-3-HYDROXYBUTANAMIDE (DIASTEREOMERIC MIX)]
- half-life [1]: 8.2 h
- bioavailability [2]: 41%

SMILES: CC(O)C(=O)NC1CC(C)(C)Oc2nc(-c3ccc(Cl)cc3Cl)c(-c3ccc(Cl)cc3)cc21 (single isomer, unassigned)
- half-life [1]: 7.9 h
- bioavailability [2]: 100%
